According to ChEMBL document CHEMBL2021897, “Synthesis and SAR of 1,3-thiazolyl thiophene and pyridine derivatives as potent, orally active and S1P₃-sparing S1P₁ agonists” (Bioorg Med Chem Lett, 2012):
The source made the active and inactive calls. No cut-off for these calls is given here.

What was measured:
[1] = biological target: T1, Peroxisome proliferator-activated receptor alpha (Homo sapiens) (UniProt Q07869); assay: Agonist activity at PPARalpha; format: functional
T1 sequence (whole entry): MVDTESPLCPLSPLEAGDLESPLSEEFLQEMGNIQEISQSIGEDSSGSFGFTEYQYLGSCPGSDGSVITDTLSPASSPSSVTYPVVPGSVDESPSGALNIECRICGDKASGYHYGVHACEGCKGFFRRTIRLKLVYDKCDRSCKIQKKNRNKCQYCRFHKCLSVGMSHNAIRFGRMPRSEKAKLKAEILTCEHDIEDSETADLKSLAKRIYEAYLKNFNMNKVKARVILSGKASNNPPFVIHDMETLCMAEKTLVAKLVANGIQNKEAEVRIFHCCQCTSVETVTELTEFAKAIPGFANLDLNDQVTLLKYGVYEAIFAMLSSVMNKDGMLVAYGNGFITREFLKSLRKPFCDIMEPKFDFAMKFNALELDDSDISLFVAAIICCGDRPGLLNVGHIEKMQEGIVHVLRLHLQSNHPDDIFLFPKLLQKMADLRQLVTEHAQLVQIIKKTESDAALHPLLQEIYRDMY

[2] = biological target: Sphingosine 1-phosphate receptor 1 (Homo sapiens, UniProt P21453); assay: Agonist activity at human S1P1 receptor by [S35]GTPgammaS binding assay; format: functional
Sequence of Sphingosine 1-phosphate receptor 1 (P21453 whole entry): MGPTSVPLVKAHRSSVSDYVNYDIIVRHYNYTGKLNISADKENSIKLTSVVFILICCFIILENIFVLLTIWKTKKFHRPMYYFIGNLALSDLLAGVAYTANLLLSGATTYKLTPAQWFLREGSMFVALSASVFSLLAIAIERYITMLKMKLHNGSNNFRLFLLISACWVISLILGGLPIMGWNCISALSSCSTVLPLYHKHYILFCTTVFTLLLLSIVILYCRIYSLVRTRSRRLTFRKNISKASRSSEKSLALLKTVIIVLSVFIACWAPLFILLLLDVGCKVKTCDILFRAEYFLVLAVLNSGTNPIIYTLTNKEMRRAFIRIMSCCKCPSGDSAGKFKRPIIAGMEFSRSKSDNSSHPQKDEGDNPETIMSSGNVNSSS
In short: (§1)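 GTPγS binding at human S1P1 and S1P3 receptors. EC50 is the mean of two experimental determinations.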

[3] = biological target: Sphingosine 1-phosphate receptor 3 (Homo sapiens, UniProt Q99500); assay: Agonist activity at human S1P3 receptor by [S35]GTPgammaS binding assay; format: functional; in short: as §1
Sequence of Sphingosine 1-phosphate receptor 3 (Q99500 whole entry): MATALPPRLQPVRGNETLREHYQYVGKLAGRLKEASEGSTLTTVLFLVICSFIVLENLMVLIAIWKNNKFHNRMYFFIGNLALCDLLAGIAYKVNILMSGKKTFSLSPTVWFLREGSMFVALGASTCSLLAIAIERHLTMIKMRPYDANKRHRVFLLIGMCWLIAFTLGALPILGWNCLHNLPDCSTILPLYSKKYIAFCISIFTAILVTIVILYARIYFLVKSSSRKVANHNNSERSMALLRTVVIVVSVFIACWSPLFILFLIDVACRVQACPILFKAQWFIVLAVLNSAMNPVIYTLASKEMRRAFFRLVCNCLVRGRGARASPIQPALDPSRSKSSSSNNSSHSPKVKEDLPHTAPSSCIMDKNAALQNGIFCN

Rattus norvegicus [4] = assay: Immunosuppressive activity in po dosed LEW rat transplanted with spleen cells of WKAH rat assessed as inhibition of enlargement of draining popliteal lymph node administered qd for 4 days; format: functional; conditions: 96 h, read-out: ID50 (the source's name)
In short: (§2)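 Spleen cells from WKAH rats were injected into the footpads of LEW rats to induce draining popliteal lymph node enlargement. Dosing was oral, once daily for four days from the day of cell injection (day 0). Lymph node weight was measured on day 4. Values are the mean of five rats; ID50 is derived from at least three doses.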

Rattus norvegicus [5] = assay: Immunosuppressive activity in LEW rat transplanted with spleen cells of WKAH rat assessed as inhibition of enlargement of draining popliteal lymph node at 1 mg/kg, po qd for 4 days; format: functional; conditions: for inhibition in vivo at 1 mg/kg: 96 h; in short: as §2
Homo sapiens = species on record: Homo sapiens; assay: Selectivity ratio of EC50 for human S1P3 receptor to EC50 for human S1P1 receptor

SMILES	Activity [1]	EC50 [2] [µM]	EC50 [3] [µM]	ED50 (Rattus norvegicus [4]) [mg/kg]	inhibition (Rattus norvegicus [5])	inhibition in vivo at 1 mg/kg (Rattus norvegicus [5]) [%]	Ratio EC50 (Homo sapiens)
O=C(O)c1ccc(Oc2ccccc2)cc1	Active						
CCc1cc(CN2CC(C(=O)O)C2)sc1-c1cnc(-c2ccc(OC(C)C)c(C)c2)s1		0.011	> 20	0.19			
CCc1cc(CN2CC(C(=O)O)C2)sc1-c1cc(-c2ccc(Oc3ccccc3)cc2)no1		0.015	> 20		inactive		
CCc1cc(CN2CC(C(=O)O)C2)sc1-c1nnc(-c2ccc(Oc3ccccc3)cc2)o1		0.054	> 20				
CCc1cc(CN2CC(C(=O)O)C2)sc1-c1ncc(-c2ccc(Oc3ccccc3)cc2)o1		0.09	> 20				
CCc1cc(CN2CC(C(=O)O)C2)sc1-c1nnc(-c2ccc(Oc3ccccc3)cc2)s1		0.025	> 20		inactive		
CCc1cc(-c2ncc(-c3ccc(CN4CC(C(=O)O)C4)nc3CC)s2)ccc1CC(C)C		0.0054	> 20	0.74			
CCc1cc(CN2CC(C(=O)O)C2)sc1-c1cnc(-c2ccc(Oc3ccccc3)cc2)s1		0.035	> 20			25	
CCc1cc(CN2CC(C(=O)O)C2)sc1-c1ncc(-c2ccc(OC(C)C)c(C(C)C)c2)s1		0.0013	> 20	0.53			
CCc1cc(CN2CC(C(=O)O)C2)sc1-c1ncc(-c2ccc(C(C)C)c(C)c2)s1		0.0035	> 20	1.07			
CCc1cc(-c2cnc(-c3sc(CN4CC(C(=O)O)C4)cc3CC)s2)ccc1OC(C)C		0.0034	> 20	0.16			
CCc1nc(CN2CC(C(=O)O)C2)ccc1-c1cnc(-c2ccc(CC(C)C)c(C)c2)s1		0.0041	> 20	0.64			
CCc1cc(CN2CC(C(=O)O)C2)sc1-c1ncc(-c2ccc(Oc3ccccc3)cc2)s1		0.0045	> 20			42	> 4400
